Published values collected from several papers.
Each line is one published result; the experiments were not run side by side.
Read-out: cell growth or viability

For `CC(C)C(=O)Nc1ccc([N+](=O)[O-])c(C(F)(F)F)c1`, the IC50 was > 50000 nM (IOSE-144; CCK-8; 48 h).
With `O=C1NC(=O)[C@@H](c2cn3c4c(cccc24)CCC3)[C@@H]1c1c[nH]c2ccccc12` the IC50 was 110 nM (SW-1736; MTT; 72 h).
For `Oc1ccc(Nc2nc(-c3ccc(Cl)cc3)cs2)cc1`, the IC50 was > 100000 nM (1205Lu; MTS; 24 h).
The IC50 of `COc1cc2nccc(Oc3ccc(NC(=O)C4(C(=O)Nc5ccc(F)cc5)CC4)cc3)c2cc1OC` is reported as 4520 nM (BJ; 72 h).
`Cc1cccc(-n2ncc(Br)c(Br)c2=O)c1` gave an IC50 of 310 nM (NCI-H2444; resazurin; 96 h).
`COc1cc(N2CCC(N3CCN(C)CC3)CC2)ccc1Nc1ncc(Cl)c(Nc2ccccc2S(=O)(=O)C(C)C)n1` gave an IC50 of 900 nM (BJ; 72 h).
`CC(C)C[C@H](NC(=O)[C@H](Cc1ccccc1)NC(=O)c1cnccn1)B(O)O` has an IC50 of 14 nM (HuTu80; ATP luminescence).
`COc1cc2c(Oc3ccc(NC(=O)C4(C(=O)Nc5ccc(F)cc5)CC4)cc3F)ccnc2cc1OCCCN1CCOCC1` gave an IC50 of 180 nM (BJ; 72 h).
`COc1cccc2c1C(=O)c1c(O)c3c(c(O)c1C2=O)C[C@@](O)(C(=O)CO)C[C@@H]3O[C@H]1C[C@H](N)[C@H](O)[C@H](C)O1` has an IC50 of 0.22 µg/mL (WI-38 VA13; MTT; 48 h).
`Oc1ccc(-c2ccc3cc(O)ccc3c2)c(O)c1` has an IC50 of 119 µg/mL (CHL; MTT; 24 h).
`O=C(N/N=C/c1c(O)ccc2ccccc12)c1cc(-c2ccc3ccccc3c2)n[nH]1` gave an IC50 of 5800 nM (1205Lu; MTS; 48 h).
The IC50 of `CC(=O)O[C@H]1C(=O)[C@@]2(C)[C@H]([C@H](OC(=O)c3ccccc3)[C@]3(O)C[C@H](OC(=O)[C@H](O)[C@@H](NC(=O)c4ccccc4)c4ccccc4)C(C)=C1C3(C)C)[C@]1(OC(C)=O)CO[C@@H]1C[C@@H]2O` is reported as 1 µg/mL (LN-18).
